Experiment [1] is described as follows: Glycomer activity determined as growth inhibition of human glioblastoma LN18 cells. The format is functional, cell-based. The essentials:
(§1)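 Cells grown 24 h with FCS, then 24 h without FCS, then exposed to glycomers at increasing concentrations in serum-free medium for 24 h. MTT at 0.2 mg/mL was added for the last 2 h, formazan was dissolved in 0.1 N HCl/2-propanol and read at 540 nm. Growth inhibition = treated/control MTT reduction. IC50 is the concentration giving 50% inhibition from dose–response curves. Triplicate, mean ± SD.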

Experiment [2] in a line: Glycomer activity determined as growth inhibition of human glioblastoma LNZ308 cells. The format is functional, cell-based. A digest of the protocol:
as §1

pIC50: −log10 of the molar value.

Consider `C=CCO[C@H]1[C@H](O)[C@H](COS(=O)(=O)c2cccc(C(F)(F)F)c2)O[C@@H](Oc2ccc(I)cc2)[C@H]1OC(C)=O`, for which the pIC50 in experiment [1] (Homo sapiens, LN-18) was 4.90; in experiment [2] (Homo sapiens, LNZ308), 4.89.

For `C=CCO[C@H]1[C@H](O)[C@H](COS(=O)(=O)c2cccc(C(F)(F)F)c2)O[C@@H](Oc2ccc(I)cc2)[C@H]1OC(=O)CCc1ccccc1`, the pIC50 was less than 4.30 in experiment [1] (Homo sapiens, LN-18) and less than 4.30 in experiment [2] (Homo sapiens, LNZ308).

`CCCO[C@H]1[C@H](O)[C@H](COS(=O)(=O)c2cccc(C(F)(F)F)c2)O[C@@H](Oc2ccccc2)[C@H]1OC(=O)CCC`: the negative logarithm of the IC50 (pIC50) in experiment [1] (Homo sapiens, LN-18) was less than 4.30; in experiment [2] (Homo sapiens, LNZ308), less than 4.30.

Consider `CO[C@@H]1[C@H](O)[C@H](Oc2ccc(I)cc2)O[C@@H](COS(=O)(=O)c2cccc(C(F)(F)F)c2)[C@H]1O`, for which the pIC50 in experiment [1] (Homo sapiens, LN-18) was less than 4.30; in experiment [2] (Homo sapiens, LNZ308) it was less than 4.30.

Take `C=CCO[C@H]1[C@@H](O)[C@H](COCc2ccccc2)O[C@@H](Oc2ccc(I)cc2)[C@H]1OC(=O)CCC`: the negative-log IC50 (pIC50) is 4.70 in experiment [1] (Homo sapiens, LN-18) and 4.43 in experiment [2] (Homo sapiens, LNZ308).

In the case of `C=CCO[C@H]1[C@H](O)[C@H](COCc2ccccc2)O[C@@H](Oc2ccc(Br)cc2)[C@H]1OC(=O)CCC`, the pIC50 in experiment [1] (Homo sapiens, LN-18) was less than 4.30; in experiment [2] (Homo sapiens, LNZ308) it was less than 4.30.

For `CCCC(=O)O[C@@H]1[C@H](Oc2ccc(I)cc2)O[C@@H](COS(=O)(=O)c2cccc(C(F)(F)F)c2)[C@@H](O)[C@@H]1OC`, the pIC50 was 4.59 in experiment [1] (Homo sapiens, LN-18) and 4.66 in experiment [2] (Homo sapiens, LNZ308).

Take `C=CCO[C@H]1[C@H](O)[C@H](COS(=O)(=O)c2cccc(C(F)(F)F)c2)O[C@@H](Oc2ccc(Br)cc2)[C@H]1OC(=O)CCC`: the pIC50 in experiment [1] (Homo sapiens, LN-18) was less than 4.30; in experiment [2] (Homo sapiens, LNZ308) it was less than 4.30.

For the compound `C=CCO[C@H]1[C@H](O)[C@H](COCc2ccccc2)O[C@@H](Oc2ccc(I)cc2)[C@H]1OC(=O)C(C)C`, the pIC50 was less than 4.30 in experiment [1] (Homo sapiens, LN-18) and less than 4.30 in experiment [2] (Homo sapiens, LNZ308).

Take `C=CCOC1C(O)C(CNS(=O)(=O)c2cccc(C(F)(F)F)c2)OC(Oc2ccc(I)cc2)C1OC(=O)CCC` (stereo in doubt; 10b): the pIC50 in experiment [1] (ln18) is 5.19; in experiment [2] (Homo sapiens, LNZ308), 4.76.

`C=CCO[C@H]1[C@@H](O)[C@H](COS(=O)(=O)c2cccc(C(F)(F)F)c2)O[C@@H](Oc2ccc(I)cc2)[C@H]1OC(=O)C(C)C`: the pIC50 in experiment [1] (Homo sapiens, LN-18) was 4.73; in experiment [2] (Homo sapiens, LNZ308), 4.74.

`C=CCO[C@@H]1[C@H](OC(=O)CC)[C@H](Oc2ccc(I)cc2)O[C@@H](COS(=O)(=O)c2cccc(C(F)(F)F)c2)[C@H]1OCc1ccc(OC)cc1`: the pIC50 in experiment [1] (Homo sapiens, LN-18) is less than 4.30; in experiment [2] (Homo sapiens, LNZ308), less than 4.30.

For the compound `CCCC(=O)O[C@@H]1[C@H](Oc2ccc(I)cc2)O[C@@H](COCc2ccccc2)[C@@H](O)[C@@H]1OC`, the pIC50 was less than 4.30 in experiment [1] (Homo sapiens, LN-18) and less than 4.30 in experiment [2] (Homo sapiens, LNZ308).

With `C=CCO[C@H]1[C@H](O)[C@H](COS(=O)(=O)c2cccc(C(F)(F)F)c2)O[C@@H](Oc2ccc(I)cc2)[C@H]1OC(=O)CCC` (stereo in doubt; 16a), the pIC50 in experiment [1] (Homo sapiens, LN-18) was 4.40; in experiment [2] (Homo sapiens, LNZ308), 4.54.

For the compound `CCCC(=O)O[C@@H]1[C@H](Oc2ccc(I)cc2)O[C@@H](COCc2ccccc2)[C@@H](O)[C@@H]1OCCO`, the pIC50 in experiment [1] (Homo sapiens, LN-18) was less than 4.30; in experiment [2] (Homo sapiens, LNZ308), less than 4.30.

Take `C=CCO[C@H]1[C@H](O)[C@H](COCc2ccccc2)O[C@@H](Oc2ccc(OC)cc2)[C@H]1OC(C)=O`: the pIC50 in experiment [1] (Homo sapiens, LN-18) is less than 4.30; in experiment [2] (Homo sapiens, LNZ308), less than 4.30.

As for `C=CCOC1C(O)C(CNS(=O)(=O)c2cccc(C(F)(F)F)c2)OC(Oc2ccc(I)cc2)C1OC(=O)C(C)C` (stereo not given), the pIC50 in experiment [1] (Homo sapiens, LN-18) is 4.90; in experiment [2] (Homo sapiens, LNZ308) it was 5.12.

In the case of `C=CCO[C@H]1[C@H](O)[C@H](COS(=O)(=O)c2cccc(C(F)(F)F)c2)O[C@@H](Oc2ccc(I)cc2)[C@H]1OC(=O)CCC` (stereo in doubt; 8c), the pIC50 in experiment [1] (ln18) was 4.37; in experiment [2] (lnz308), 4.39.

`C=CCOC1C(O)C(CNS(=O)(=O)c2cccc(C(F)(F)F)c2)OC(Oc2ccc(I)cc2)C1O` (stereo not given): the negative logarithm of the IC50 (pIC50) was 4.80 in experiment [1] (Homo sapiens, LN-18) and 4.57 in experiment [2] (Homo sapiens, LNZ308).

With `C=CCO[C@@H]1[C@H](O)[C@H](Oc2ccc(I)cc2)O[C@@H](COS(=O)(=O)c2cccc(C(F)(F)F)c2)[C@H]1O`, the pIC50 is 4.68 in experiment [1] (Homo sapiens, LN-18) and 4.72 in experiment [2] (Homo sapiens, LNZ308).

(Values after ChEMBL document CHEMBL1145048, “Functionalized glycomers as growth inhibitors and inducers of apoptosis in human glioblastoma cells” (J Med Chem, 2003).)
